≈ marks a conversion by molar mass, not a printed value.

The nature of data set [1]: Solubility studies of CoQ10 in water by HPLC. The data set is classed as physicochemical. Summed up:
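The powder was mixed with an equal volume of water to give a supersaturated solution. It was shaken at 200 rpm in a 25 °C water bath for 24 h. CoQ10 was measured by HPLC on a C8 column at 45 °C with methanol at 1 mL/min, against a 0.05–25 μg/mL standard curve. Triplicate independent experiments; mean ± SD.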

Data set [2] is described as follows: In vivo bioavailability study, plasma CoQ10 after oral administration to rats. The conditions noted are these: male, SD, rat, 15 mg/kg. Summed up:
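Six-week-old SPF male rats (180–200 g), acclimatised ≥3 days at 23–25 °C with a 12 h light/dark cycle, n = 5 per group, fasted 12 h. Oral 15 mg/kg dose in 0.5% (w/v) sodium CMC. Tail-vein blood at 0, 0.5, 1, 2, 4, 8, 12 and 24 h. Plasma extracted with n-propanol and assayed by HPLC against a 0–3000 ng/mL plasma standard curve. Non-compartmental model; AUC by linear trapezoid.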

Turning to `COC1=C(OC)C(=O)C(C/C=C(\C)CC/C=C(\C)CC/C=C(\C)CC/C=C(\C)CC/C=C(\C)CC/C=C(\C)CC/C=C(\C)CC/C=C(\C)CC/C=C(\C)CCC=C(C)C)=C(C)C1=O` [CoQ10, Coenzyme Q10], in data set [1], the solubility (in general, the concentration that dissolves in the medium under given conditions) at 24 h is 2.3 µg/mL (≈ 2.66 µM). Besides, in data set [2], the AUC(0-t) (commonly exposure summed from dosing to a finite time, without extrapolation to infinity) turned out to be 196 ± 96.9 ng·h/mL and the Cmax (commonly the highest concentration seen after dosing) stood at 50.3 ± 5.7 ng/mL. For the same compound, the Tmax (as a rule, the time from dosing to the highest level) in data set [2] (Tmax, rats, oral, n = 5, plasma CoQ10) is about 1 h.

Values taken from PMC12145421 (NPJ Science of Food, 2025).
